Laboratory results taken from ChEMBL document CHEMBL2040785, “Regioselective synthesis and antimicrobial studies of ester linked 1,4-disubstituted 1,2,3-bistriazoles” (2012).
Converted amounts (≈) assume the structure as drawn.

Experiments:
Format in all cases: functional
Bacillus subtilis = assay: Antibacterial activity against Bacillus subtilis MTCC 441 after 24 hrs by serial dilution method; details: MTCC 441, 24 h
Outline: (§1)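 Tube serial dilution MIC. Compounds held as 100 µg/ml stocks and serially diluted in tubes of 1 ml sterile double strength nutrient broth to 50–3.12 µg/ml. Each tube was inoculated with 100 µL of bacterial suspension in sterile saline. Incubation at 37 ± 1 °C for 24 h. Norfloxacin was the reference drug and DMSO the solvent control.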

Escherichia coli = assay: Antibacterial activity against Escherichia coli MTCC 7443 after 24 hrs by serial dilution method; details: MTCC 7443, 24 h; outline: as §1
Aspergillus niger = assay: Antifungal activity against Aspergillus niger MTCC 282 after 120 hrs by serial dilution method; details: MTCC 282, 120 h
Outline: (§2)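 Tube serial dilution MIC in Sabouraud dextrose broth. Stocks of 100 µg/ml were diluted in 1 ml sterile medium to 50–3.12 µg/ml, and each tube was inoculated with 100 µL of fungal suspension in sterile saline. Incubation at 25 ± 1 °C, 48 h for C. albicans and 120 h for A. niger. Fluconazole was the reference drug and DMSO the solvent control.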

Candida albicans = assay: Antifungal activity against Candida albicans MTCC 183 after 48 hrs by serial dilution method; details: MTCC 183, 48 h; outline: as §2

SMILES	MIC (Bacillus subtilis)	MIC (Escherichia coli)	MIC (Aspergillus niger)	MIC (Candida albicans)
O=C(CC(=O)OCc1cn(Cc2ccccc2)nn1)OCc1cn(Cc2ccccc2)nn1	28 µM (≈ 12.5 µg/mL)	28 µM (≈ 12.5 µg/mL)	14 µM (≈ 6.25 µg/mL)	14 µM (≈ 6.25 µg/mL)
O=C(CC(=O)OCc1cn(CCc2ccccc2)nn1)OCc1cn(CCc2ccccc2)nn1	26.3 µM (≈ 12.5 µg/mL)	26.3 µM (≈ 12.5 µg/mL)	26.3 µM (≈ 12.5 µg/mL)	26.3 µM (≈ 12.5 µg/mL)
O=C(CCC(=O)OCc1cn(Cc2ccccc2)nn1)OCc1cn(Cc2ccccc2)nn1	27.1 µM (≈ 12.5 µg/mL)	27.1 µM (≈ 12.5 µg/mL)	27.1 µM (≈ 12.5 µg/mL)	13.5 µM (≈ 6.22 µg/mL)
O=C(CCC(=O)OCc1cn(CCc2ccccc2)nn1)OCc1cn(CCc2ccccc2)nn1	25.6 µM (≈ 12.5 µg/mL)	12.8 µM (≈ 6.25 µg/mL)	25.6 µM (≈ 12.5 µg/mL)	12.8 µM (≈ 6.25 µg/mL)
O=C(CCCC(=O)OCc1cn(Cc2ccccc2)nn1)OCc1cn(Cc2ccccc2)nn1	26.3 µM (≈ 12.5 µg/mL)	26.3 µM (≈ 12.5 µg/mL)	26.3 µM (≈ 12.5 µg/mL)	13.5 µM (≈ 6.41 µg/mL)
O=C(CCCC(=O)OCc1cn(CCc2ccccc2)nn1)OCc1cn(CCc2ccccc2)nn1	24.9 µM (≈ 12.5 µg/mL)	24.9 µM (≈ 12.5 µg/mL)	24.9 µM (≈ 12.5 µg/mL)	24.9 µM (≈ 12.5 µg/mL)
O=C(CCCCC(=O)OCc1cn(Cc2ccccc2)nn1)OCc1cn(Cc2ccccc2)nn1	25.6 µM (≈ 12.5 µg/mL)	12.8 µM (≈ 6.25 µg/mL)	12.8 µM (≈ 6.25 µg/mL)	12.8 µM (≈ 6.25 µg/mL)
O=C(CCCCC(=O)OCc1cn(CCc2ccccc2)nn1)OCc1cn(CCc2ccccc2)nn1	24.2 µM (≈ 12.5 µg/mL)	24.2 µM (≈ 12.5 µg/mL)	24.2 µM (≈ 12.5 µg/mL)	12.1 µM (≈ 6.25 µg/mL)
O=C(OCc1cn(Cc2ccccc2)nn1)c1cccc(C(=O)OCc2cn(Cc3ccccc3)nn2)n1	12.3 µM (≈ 6.27 µg/mL)	12.3 µM (≈ 6.27 µg/mL)	24.6 µM (≈ 12.5 µg/mL)	12.3 µM (≈ 6.27 µg/mL)
O=C(OCc1cn(CCc2ccccc2)nn1)c1cccc(C(=O)OCc2cn(CCc3ccccc3)nn2)n1	23.3 µM (≈ 12.5 µg/mL)	23.3 µM (≈ 12.5 µg/mL)	23.3 µM (≈ 12.5 µg/mL)	23.3 µM (≈ 12.5 µg/mL)
O=C(OCc1cn(CCc2ccccc2)nn1)c1cccc(C(=O)OCc2cn(CCc3ccccc3)nn2)c1	23.3 µM (≈ 12.5 µg/mL)	23.3 µM (≈ 12.5 µg/mL)	23.3 µM (≈ 12.5 µg/mL)	23.3 µM (≈ 12.5 µg/mL)
O=C(OCc1cn(CCc2ccccc2)nn1)c1ccc(C(=O)OCc2cn(CCc3ccccc3)nn2)cc1	23.3 µM (≈ 12.5 µg/mL)	23.3 µM (≈ 12.5 µg/mL)	23.3 µM (≈ 12.5 µg/mL)	23.3 µM (≈ 12.5 µg/mL)
OC(Cn1cncn1)(Cn1cncn1)c1ccc(F)cc1F [FLUCONAZOLE]			10.2 µM (≈ 3.12 µg/mL)	10.2 µM (≈ 3.12 µg/mL)
CCn1cc(C(=O)O)c(=O)c2cc(F)c(N3CCNCC3)cc21 [NORFLOXACIN]	9.8 µM (≈ 3.13 µg/mL)	9.8 µM (≈ 3.13 µg/mL)		
